Reference: article PMC7316630 (Nature immunology, 2020)
Structures can show the parent of a compound that is named as a salt. Blank lines part the entries; values can stand above or below the compound they belong to. Peptide text beside a SMILES is read from it. * marks the point of attachment. Cbz = O=C(OCc1ccccc1)*; CH2F = FC*

Columns and labels:
human GSDMD = target: T1, human GSDMD (Homo sapiens, UniProt P57764); assay type: biochemical; conditions: for Inhibition of GSDMD and caspase-11-mediated liposome leakage (in words): GSDMD 0.3 μM plus caspase-11 0.15 μM, LDC7559 at up to 50 μM
T1 sequence (P57764 1-484): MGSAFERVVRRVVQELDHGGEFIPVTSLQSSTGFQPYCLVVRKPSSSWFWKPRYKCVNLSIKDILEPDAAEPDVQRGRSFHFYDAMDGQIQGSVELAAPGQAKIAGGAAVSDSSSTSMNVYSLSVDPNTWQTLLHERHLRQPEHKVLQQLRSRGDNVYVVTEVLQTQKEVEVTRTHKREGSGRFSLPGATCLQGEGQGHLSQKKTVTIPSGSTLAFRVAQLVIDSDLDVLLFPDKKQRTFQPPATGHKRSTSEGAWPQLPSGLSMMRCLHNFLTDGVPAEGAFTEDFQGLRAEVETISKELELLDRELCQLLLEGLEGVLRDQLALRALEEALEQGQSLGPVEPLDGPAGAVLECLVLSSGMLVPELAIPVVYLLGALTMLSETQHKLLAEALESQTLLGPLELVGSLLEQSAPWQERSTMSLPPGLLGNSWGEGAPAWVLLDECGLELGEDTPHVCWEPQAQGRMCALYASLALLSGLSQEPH

LPS-primed iBMDMs = assay: Immunoblot of caspase-1, GSDMD, pro-IL-1β cleavage and IL-1β release; assay type: cell-based, mouse; conditions: 1 hr before nigericin; lysates 1 hr later
Outline: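 Mouse iBMDMs were pretreated for 1 hr with test compound, Bay 11-7082, necrosulfonamide or z-VAD-fmk, then given nigericin. Whole cell lysates and culture supernatants were harvested 1 hr after nigericin and immunoblotted with the indicated antibodies. Data come from three independent experiments.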

LPS-primed THP-1 cells [1] = assay: Immunoblot of caspase-1, GSDMD, pro-IL-1β cleavage and IL-1β release; assay type: cell-based, human; conditions: 30 μM, 1 hr before nigericin
pre-cleaved mouse GSDMA3 = target: T2, pre-cleaved mouse GSDMA3 (Mus musculus, UniProt Q5Y4Y6); assay: Liposome leakage by pre-cleaved GSDMA3; assay type: biochemical; conditions: pre-cleaved mouse GSDMA3 0.3 μM
T2 sequence (Q5Y4Y6 with tags, fused parts or gaps limits assumed): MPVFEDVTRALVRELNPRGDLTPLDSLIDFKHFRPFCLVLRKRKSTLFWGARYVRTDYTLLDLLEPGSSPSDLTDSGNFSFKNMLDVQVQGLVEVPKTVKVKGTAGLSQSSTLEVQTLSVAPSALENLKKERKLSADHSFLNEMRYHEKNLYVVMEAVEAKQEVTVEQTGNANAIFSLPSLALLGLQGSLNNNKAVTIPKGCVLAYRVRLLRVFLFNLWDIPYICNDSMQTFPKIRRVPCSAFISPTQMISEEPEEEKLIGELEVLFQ

iBMDM = assay: LPS transfection-induced IL-1β secretion, ELISA; assay type: cell-based, mouse; conditions: 2.5 h; potency comparable to z-VAD-fmk
Mouse iBMDMs = assay: AIM2 inflammasome cell death, poly; assay type: cell-based; conditions: 5–40 μM, 1 hr pretreatment, 4 hrs
THP-1 = assay: Nigericin-induced IL-1β secretion, ELISA; assay type: cell-based, human; conditions: potency comparable to z-VAD-fmk
C57BL/6J mice = assay: LPS-induced sepsis, survival; assay type: in vivo, mouse; conditions: LPS 25 mg/kg; 50 mg/kg i.p. 4 hrs before and daily after LPS
HT-29 cells = assay: Necroptosis induced by TNF, SMAC mimetic and z-VAD-fmk, CellTiter-Glo; assay type: cell-based; conditions: disulfiram 10 and 50 μM, NSA 2 μM, Nec 10 μM; 1 hr pretreatment; 24 hrs
Outline: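 HT-29 cells were pretreated for 1 hr. Necroptosis was then induced with TNF (20 ng/ml), SMAC mimetic (100 nM) and z-VAD-fmk (20 μM). Viability was read 24 hrs later as ATP by CellTiter-Glo luminescence.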

LPS-primed THP-1 = assay: LPS + nigericin cell death with or without Cu; assay type: cell-based, human; conditions: with versus without Cu(II)
LPS-primed THP-1 cells [2] = assay: ASC speck formation, immunofluorescence; assay type: cell-based, human; conditions: 30 μM, 1 hr before nigericin; 20 min after nigericin
Outline: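 THP-1 cells were differentiated with 50 nM PMA for 36 hrs, primed with LPS (1 μg/ml) for 4 hrs, and pretreated with test compound, vehicle or z-VAD-fmk, then given nigericin (20 μM). Cells on coverslips were fixed in 4% paraformaldehyde for 15 min, permeabilized in 0.1% Triton X-100 for 5 min and blocked in 5% BSA for 1 hr. ASC was then immunostained.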

LPS-primed THP-1 cells [3] = assay: GSDMD membrane staining and pyroptotic bubbles, confocal microscopy; assay type: cell-based, human; conditions: 30 μM; 30 min after nigericin
Outline: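 PMA-differentiated THP-1 cells were primed with LPS (1 μg/ml, 4 hrs), pretreated for 1 hr and given nigericin. They were fixed (4% PFA), permeabilized (0.1% Triton X-100), blocked (5% BSA) and stained with an in-house mouse monoclonal anti-GSDMD antibody. Confocal images were scored for cells with membrane GSDMD staining and pyroptotic bubbles across 40 high-power fields per sample, in 5 independent experiments. Two-tailed Student's t-test was used.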

Inhibition of GSDMD and caspase-11-mediated liposome leakage (in words) (human GSDMD): moderately inhibited
Proteolytic processing of caspase-1, GSDMD and pro-IL-1β (LPS-primed iBMDMs): inhibited
Structure (SMILES): Cc1ccc(S(=O)(=O)/C=C/C#N)cc1 [Bay 11–7082]

Inhibition of GSDMD and caspase-11-mediated liposome leakage (in words) (human GSDMD): hardly any activity
Structure (SMILES): COC(=O)/C=C/C(=O)OC [DMF, dimethyl fumarate]

Inhibition of GSDMD and caspase-11-mediated liposome leakage (in words) (human GSDMD): hardly any activity
Structure (SMILES): CN(C)C/C=C/C(=O)Nc1cc2c(Nc3ccc(F)c(Cl)c3)ncnc2cc1O[C@H]1CCOC1 [afatinib]

Inhibition of GSDMD and caspase-11-mediated liposome leakage (in words) (human GSDMD): hardly any activity
Structure (SMILES): C=CC(=O)N1CCC[C@@H](n2nc(-c3ccc(Oc4ccccc4)cc3)c3c(N)ncnc32)C1 [ibrutinib]

Second part, the compound before the results:

Structure (SMILES): CCN(CC)C(=S)SSC(=S)N(CC)CC [C-23, tetraethylthiuram disulfide]
IL-1β in culture supernatant (LPS-primed THP-1 cells [1]; immunoblot): no IL-1β was detected
Inhibition of pore formation of pre-cleaved GSDMA3 (pre-cleaved mouse GSDMA3): did not inhibit
LPS transfection-induced IL-1β secretion (iBMDM): inhibited
Effect on AIM2 inflammasome-triggered cell death (Mouse iBMDMs): impaired cell death in a dose-dependent manner
Nigericin-induced IL-1β secretion (THP-1): inhibited
Survival of Casp1–/– mice (C57BL/6J mice): protected
Incubation time at which inhibition of liposome leakage was seen (human GSDMD; preincubation with GSDMD 2–90 min, 0–5.6 μM): ≤ 2 min
Effect on necroptosis (cell viability) (HT-29 cells): no effect
Decrease of IC50 for inhibiting pyroptosis with Cu(II) (LPS-primed THP-1): 24 fold
ASC speck formation (LPS-primed THP-1 cells [2]): only modestly inhibited

Structure (SMILES): COc1ccccc1-c1cc2n(n1)Cc1ccc(NC(C)=O)cc1OC2 [LDC7559]
Inhibition of GSDMD and caspase-11-mediated liposome leakage (in words) (human GSDMD): no activity

Structure (SMILES): COc1nccnc1NS(=O)(=O)c1ccc(NC(=O)/C=C/c2ccc([N+](=O)[O-])s2)cc1 [NSA, necrosulfonamide]
Inhibition of GSDMD and caspase-11-mediated liposome leakage (in words) (human GSDMD): moderately inhibited
Effect on necroptosis (cell viability) (HT-29 cells): blocked
Proteolytic processing of caspase-1, GSDMD and pro-IL-1β (LPS-primed iBMDMs): inhibited

Structure (SMILES): CN1C(=O)C(Cc2c[nH]c3ccccc23)NC1=S (centres unmarked) [necrostatin-1]
Effect on necroptosis (cell viability) (HT-29 cells): blocked

Structure (SMILES): COC(=O)C[C@H](NC(=O)[C@H](C)NC(=O)[C@@H](NC(=O)OCc1ccccc1)C(C)C)C(=O)CF [z-VAD-fmk] (Cbz-Val-Ala-Asp(OMe)-CH2F)
Proteolytic processing of caspase-1, GSDMD and pro-IL-1β (LPS-primed THP-1 cells [1]; lysates 1 hr later): inhibited the processing of all 3 proteins
GSDMD membrane staining and appearance of pyroptotic bubbles (LPS-primed THP-1 cells [3]): completely blocked
ASC speck formation (LPS-primed THP-1 cells [2]): not inhibited
